{"source": "ChEMBL document CHEMBL3868630", "about": "“Synthesis, anti-proliferative activity, SAR study, and preliminary in vivo toxicity study of substituted N,N'-bis(arylmethyl)benzimidazolium salts against a panel of non-small cell lung cancer cell lines” (Bioorg Med Chem, 2017)", "key": {"[1]": {"experiment": "Cytotoxicity against human NCI-H1975 cells assessed as decrease in cell viability after 72 hrs by MTT assay", "type": "functional, cell-based", "conditions": "NCI-H1975, 72 h", "method_in_brief": "(§1)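 Cells kept in RPMI 1640 with 10% FBS at 37 °C, 5% CO2, passaged every 2-3 days; seeded at 5,000-7,000 cells/well and left 24 h. Compounds dissolved in 1% DMSO, diluted in fresh medium to 1, 4, 16 and 32 µM, added in sextuplicate; 72 h exposure. MTT added for 3-4 h, medium removed, DMSO added for 15 min at 37 °C, OD read at 540 nm.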"}, "Mus musculus [2]": {"system": "Mus musculus", "experiment": "Toxicity in C57BL/6 mouse assessed as weight loss at 20 mg/kg, ip measured on day 2", "type": "organism-based", "conditions": "in vivo", "method_in_brief": "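Male C57BL/6 mice, 8 weeks old, 3 per cage, 12 h light/dark, food and water ad libitum, acclimated 5 days. Single IP dose on day 0 of 100 µL of 4 mg/mL in 20% 2-HPβCD in sterile PBS (~20 mg/kg assuming 20 g mice). Vehicle controls got 100 µL 20% 2-HPβCD/PBS IP on days 0, 7, 14, 21, 25. Weighed and monitored daily.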"}, "[3]": {"experiment": "Cytotoxicity against human HCC827 cells assessed as decrease in cell viability after 72 hrs by MTT assay", "type": "functional, cell-based", "conditions": "HCC827, 72 h", "method_in_brief": "as §1"}, "[4]": {"experiment": "Aqueous solubility of the compound", "type": "physicochemical"}, "[5]": {"experiment": "Cytotoxicity against human NCI-H460 cells assessed as cell growth at 10 uM after 48 hrs by SRB assay relative to control", "type": "functional", "conditions": "NCI-H460, 48 h, read-out: Activity"}, "[6]": {"experiment": "Cytotoxicity against human NCI-H226 cells assessed as cell growth at 10 uM after 48 hrs by SRB assay relative to control", "type": "functional", "conditions": "NCI-H226, 48 h, read-out: Activity"}, "[7]": {"experiment": "Toxicity in C57BL/6 mouse assessed as mouse survival rate at 20 mg/kg, ip measured after 16 days", "type": "organism-based", "conditions": "in vivo", "method_in_brief": "(§2)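 Male C57BL/6 mice, eight weeks old, housed three per cage on a 12 h light/dark cycle with food and water ad libitum, acclimated 5 days. Single IP injection on day 0 of 100 µL of a 4 mg/mL solution (0.4 mg, ~20 mg/kg assuming 20 g mice) in 20% 2-HPβCD sterile PBS. Vehicle controls were injected on days 0, 7, 14, 21 and 25. Mice were monitored and weighed daily.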"}, "[8]": {"experiment": "Growth inhibition of human NCI-H322M cells after 48 hrs by SRB assay", "type": "functional"}, "[9]": {"experiment": "Cytotoxicity against human A549 cells assessed as cell growth at 10 uM after 48 hrs by SRB assay relative to control", "type": "functional", "conditions": "A549, 48 h, read-out: Activity"}, "[10]": {"experiment": "Cytotoxicity against human A549 cells assessed as decrease in cell viability after 72 hrs by MTT assay", "type": "functional, cell-based", "conditions": "A549, 72 h", "method_in_brief": "as §1"}, "[11]": {"experiment": "Growth inhibition of human NCI-H226 cells after 48 hrs by SRB assay", "type": "functional", "conditions": "NCI-H226, 48 h"}, "[12]": {"experiment": "Growth inhibition of human HOP92 cells after 48 hrs by SRB assay", "type": "functional", "conditions": "HOP-92, 48 h"}, "[13]": {"experiment": "Cytotoxicity against human NCI-H322M cells assessed as cell growth at 10 uM after 48 hrs by SRB assay relative to control", "type": "functional", "conditions": "read-out: Activity"}, "[14]": {"experiment": "Growth inhibition of human NCI-H23 cells after 48 hrs by SRB assay", "type": "functional", "conditions": "NCI-H23, 48 h"}, "[15]": {"experiment": "Growth inhibition of human NCI-H522 cells after 48 hrs by SRB assay", "type": "functional", "conditions": "NCI-H522, 48 h"}, "[16]": {"experiment": "Cytotoxicity against human NCI-H522 cells assessed as cell growth at 10 uM after 48 hrs by SRB assay relative to control", "type": "functional", "conditions": "NCI-H522, 48 h, read-out: Activity"}, "[17]": {"experiment": "Growth inhibition of human NCI-H460 cells after 48 hrs by SRB assay", "type": "functional", "conditions": "NCI-H460, 48 h"}, "[18]": {"experiment": "Growth inhibition of human HOP62 cells after 48 hrs by SRB assay", "type": "functional", "conditions": "HOP-62, 48 h"}, "[19]": {"experiment": "Cytotoxicity against human EKVX cells assessed as cell growth at 10 uM after 48 hrs by SRB assay relative to control", "type": "functional", "conditions": "read-out: Activity"}, "[20]": {"experiment": "Cytotoxicity against human HOP92 cells assessed as cell growth at 10 uM after 48 hrs by SRB assay relative to control", "type": "functional", "conditions": "HOP-92, 48 h, read-out: Activity"}, "Mus musculus [21]": {"system": "Mus musculus", "experiment": "Toxicity in C57BL/6 mouse assessed as increase in body mass at 20 mg/kg, ip measured after 16 days", "type": "organism-based", "conditions": "in vivo, 384 h", "method_in_brief": "as §2"}, "[22]": {"experiment": "Cytotoxicity against human NCI-H23 cells assessed as cell growth at 10 uM after 48 hrs by SRB assay relative to control", "type": "functional", "conditions": "NCI-H23, 48 h, read-out: Activity"}, "[23]": {"experiment": "Growth inhibition of human A549 cells after 48 hrs by SRB assay", "type": "functional", "conditions": "A549, 48 h"}, "[24]": {"experiment": "Cytotoxicity against human NCI-H460 cells assessed as decrease in cell viability after 72 hrs by MTT assay", "type": "functional, cell-based", "conditions": "NCI-H460, 72 h", "method_in_brief": "as §1"}, "[25]": {"experiment": "Cytotoxicity against human HOP62 cells assessed as cell growth at 10 uM after 48 hrs by SRB assay relative to control", "type": "functional", "conditions": "HOP-62, 48 h, read-out: Activity"}, "[26]": {"experiment": "Growth inhibition of human EKVX cells after 48 hrs by SRB assay", "type": "functional"}, "[27]": {"conditions": "read-out: LC50 (the source's name)"}}}
{"smiles": "COCCOCCOCc1n(Cc2ccc3ccccc3n2)c2ccccc2[n+]1Cc1ccc2ccccc2c1.[Br-]", "values": [{"measurement": "IC50", "setting": "[1]", "value": "< 1000", "unit": "nM"}, {"measurement": "Activity", "setting": "Mus musculus [2]", "value": "Toxic"}, {"measurement": "IC50", "setting": "[3]", "value": 6000, "unit": "nM"}, {"measurement": "solubility", "setting": "[4]", "value": 1900, "unit": "µg/mL"}, {"measurement": "growth at 10 µM", "setting": "[5]", "value": 7.94, "unit": "%"}, {"measurement": "growth at 10 µM", "setting": "[6]", "value": 28.1, "unit": "%"}, {"measurement": "survival at 384 h", "setting": "[7]", "value": 33, "unit": "%"}, {"measurement": "GI50", "setting": "[8]", "value": 1080, "unit": "nM"}, {"measurement": "TGI", "setting": "[8]", "value": 7090, "unit": "nM"}, {"measurement": "CC50", "setting": "[8]; [27]", "value": 28600, "unit": "nM"}, {"measurement": "growth at 10 µM", "setting": "[9]", "value": 22.5, "unit": "%"}, {"measurement": "IC50", "setting": "[10]", "value": 3000, "unit": "nM"}, {"measurement": "GI50", "setting": "[11]", "value": 874, "unit": "nM"}, {"measurement": "LC50", "setting": "[11]", "value": 45200, "unit": "nM"}, {"measurement": "TGI", "setting": "[11]", "value": 4830, "unit": "nM"}, {"measurement": "GI50", "setting": "[12]", "value": 207, "unit": "nM"}, {"measurement": "LC50", "setting": "[12]", "value": 5220, "unit": "nM"}, {"measurement": "TGI", "setting": "[12]", "value": 718, "unit": "nM"}, {"measurement": "growth at 10 µM", "setting": "[13]", "value": 26.8, "unit": "%"}, {"measurement": "GI50", "setting": "[14]", "value": 386, "unit": "nM"}, {"measurement": "LC50", "setting": "[14]", "value": 53500, "unit": "nM"}, {"measurement": "TGI", "setting": "[14]", "value": 10300, "unit": "nM"}, {"measurement": "GI50", "setting": "[15]", "value": 248, "unit": "nM"}, {"measurement": "TGI", "setting": "[15]", "value": 936, "unit": "nM"}, {"measurement": "CC50", "setting": "[15]; [27]", "value": 4590, "unit": "nM"}, {"measurement": "growth at 10 µM", "setting": "[16]", "value": 0.79, "unit": "%"}, {"measurement": "GI50", "setting": "[17]", "value": 424, "unit": "nM"}, {"measurement": "LC50", "setting": "[17]", "value": 5700, "unit": "nM"}, {"measurement": "TGI", "setting": "[17]", "value": 1560, "unit": "nM"}, {"measurement": "GI50", "setting": "[18]", "value": 468, "unit": "nM"}, {"measurement": "TGI", "setting": "[18]", "value": 2520, "unit": "nM"}, {"measurement": "CC50", "setting": "[18]; [27]", "value": 9530, "unit": "nM"}, {"measurement": "growth at 10 µM", "setting": "[19]", "value": 31, "unit": "%"}, {"measurement": "growth at 10 µM", "setting": "[20]", "value": -18.2, "unit": "%"}, {"measurement": "Activity", "setting": "Mus musculus [21]", "value": 6, "unit": "%"}, {"measurement": "growth at 10 µM", "setting": "[22]", "value": 1.03, "unit": "%"}, {"measurement": "GI50", "setting": "[23]", "value": 748, "unit": "nM"}, {"measurement": "LC50", "setting": "[23]", "value": 37100, "unit": "nM"}, {"measurement": "TGI", "setting": "[23]", "value": 10600, "unit": "nM"}, {"measurement": "IC50", "setting": "[24]", "value": 3000, "unit": "nM"}, {"measurement": "growth at 10 µM", "setting": "[25]", "value": 11.7, "unit": "%"}, {"measurement": "GI50", "setting": "[26]", "value": 1270, "unit": "nM"}, {"measurement": "LC50", "setting": "[26]", "value": 50900, "unit": "nM"}, {"measurement": "TGI", "setting": "[26]", "value": 10800, "unit": "nM"}]}
